These results are taken from ChEMBL document CHEMBL1144865, “N-aminoimidazole derivatives inhibiting retroviral replication via a yet unidentified mode of action” (J Med Chem, 2003).

Structures are written as SMILES.

Experiment [1] concerns Human immunodeficiency virus 1. Briefly: Concentration required to inhibit the viral (HIV-1 NNRTI resistant strain) cytopathic effect by 50% in MT-4 cells. To be noted: Human immunodeficiency virus 1, MT4. In kind it is functional, organism-based. A digest of the protocol: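 MT-4 cells infected with HIV-1(III_B)-derived strain S0561945 (K103N + Y181C RT mutations, NNRTI-resistant). Cultured with varying compound concentrations; viability read on day 5 post-infection by MTT tetrazolium colorimetry. Value is the concentration giving 50% protection against virus-induced cytopathic effect. Cytotoxicity measured in parallel on mock-infected cells at day 5. Averages ± SD from at least two independent experiments.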
(In general: Cytopathic effects are the visible damage that an infection or toxin causes in cultured cells.)

The subject of experiment [2] is Human immunodeficiency virus 2. Briefly: Concentration required to inhibit the viral (HIV-2 ROD) cytopathic effect by 50% in MT-4 cells. To be noted: Human immunodeficiency virus 2, MT4. In kind it is functional, organism-based, MT4. A digest of the protocol:
(§1)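 Virus-infected MT-4 cells cultured with serial compound dilutions; viability measured 5 days after infection by MTT tetrazolium colorimetric read-out. The value is the concentration protecting 50% of cells from viral cytopathic effect. Averages ± SD from at least two independent experiments. HIV-2 and SIV stocks came from infected MT-4 culture supernatants.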

Experiment [3] relates to Simian immunodeficiency virus. Briefly: Concentration required to inhibit the viral (SIV mac251) cytopathic effect by 50% in MT-4 cells. In kind it is functional, organism-based, MT4. The note with it: Simian immunodeficiency virus, mac251, MT4. A digest of the protocol: as §1
For experiment [4], the system named is Human immunodeficiency virus 1. Briefly: Concentration required to inhibit the viral (HIV-1 NL4.3 strain) cytopathic effect by 50% in MT-4 cells. The note with it: Human immunodeficiency virus 1, MT4. It counts as functional, organism-based. A digest of the protocol:
as §1

The subject of experiment [5] is MT4. Briefly: (§2) Concentration that reduced the MT-4 cell viability by 50%. In kind it is functional, Homo sapiens. The note with it: Homo sapiens, MT4. A digest of the protocol:
(§3)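 Mock-infected MT-4 cells, run in parallel with the antiviral assay, were exposed to compound. Viability on day 5 was read by MTT colorimetry. The value is the concentration lowering viability by 50%. Averages ± SD from at least two independent experiments.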

Experiment [6] concerns C3H/3T3. Briefly: Tested for inhibitory concentration against MSV-Induced transformation of C3H/3T3 embryo murine fibroblast in vitro. In kind it is functional, cell-based. To be noted: Mus musculus. In short, it runs like this:
(§4)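 C3H/3T3 cells seeded at 20 000 cells/mL and incubated 24 h, then infected with 80 focus-forming units of MSV for 120 min. Medium was then replaced with fresh medium containing test compound. Transformation was scored microscopically after 6 days.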

Experiment [7] relates to Human immunodeficiency virus 1. Briefly: Concentration required to inhibit the viral (HIV-1 IIIB strain) cytopathic effect by 50% in MT-4 cells. In kind it is functional, organism-based. The note with it: Human immunodeficiency virus 1, MT4. A digest of the protocol: as §1
Experiment [8] has as its system C3H/3T3. Briefly: Tested for minimum inhibitory concentration against MSV-Induced transformation of C3H/3T3 embryo murine fibroblast in vitro. In kind it is functional. The note with it: Mus musculus. In short, it runs like this:
as §4

Experiment [9] concerns the target Human immunodeficiency virus type 1 reverse transcriptase (Human immunodeficiency virus 1) (UniProt Q72547). Briefly: Tested for the concentration required to inhibit recombinant HIV-1 reverse transcriptase using polyrC.oligodG as the template primer. In short, it runs like this: (§5)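 Recombinant HIV-1 RT assay. Template primer and labelled substrate were poly(rA).oligo(dT) with [³H]dTTP, or poly(rC).oligo(dG) with [³H]dGTP. Each radiolabelled dNTP was at 2.5 μM final in the reaction mixture.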

Experiment [10] shares this target. Briefly: Tested for the concentration required to inhibit recombinant HIV-1 reverse transcriptase using polyrA.oligodT as the template primer. A digest of the protocol: as §5
The subject of experiment [11] is MT4. The description is as §2. The note with it: Homo sapiens. In kind it is functional, cell-based. A digest of the protocol:
as §3

In general, IC50 refers to the midpoint of a concentration-inhibition curve. Usually CC50 stands for the concentration at which the toxic effect on the cells reaches its halfway point. A high value points to lower toxicity to the cells. As usually defined, the MIC is the smallest concentration in the dilution series that meets the test's criterion for growth inhibition. A lower MIC goes with a more susceptible organism. For `CCC1N=C(S)N(Nc2cccc(Cl)c2)C1c1ccccc1` (centres undefined), the IC50 was > 39 µM in [1]; > 39 µM in [2]; 3.88 µM in experiment [3]; > 39 µM in experiment [4]; > 12.1 µM in experiment [6]; 9.06 µM in [7]. Besides, the cytotoxic concentration (CC50) in experiment [5] worked out at 39 µM. The MIC in experiment [8] is > 12.1 µM.

Consider `Cc1ccc(NN2C(S)=NC(C)C2c2ccccc2)cc1C` (centres undefined), for which the IC50 in experiment [1] was > 55.6 µM; in [2], > 55.6 µM; in experiment [3], 10.3 µM; in experiment [4], 3.54 µM; in [6], > 64.6 µM; in experiment [7], 9.3 µM. This compound had a CC50 in experiment [5] of 55.6 µM. Besides, the MIC in [8] was > 64.6 µM.

As for `Cc1nc(S)n(Nc2cccc(Cl)c2)c1-c1ccccc1`, the concentration for half-maximal inhibition (IC50) came to 9.72 µM in [1]; 8.11 µM in experiment [2]; 8.2 µM in [3]; 8.99 µM in [4]; 38 µM in experiment [6]; 6.39 µM in experiment [7]. Besides, it took 66.7 µM to reach half-maximal cytotoxicity in experiment [5] (CC50). Also, the minimal inhibitory concentration (MIC) in experiment [8] was > 63.3 µM.

`Cc1nc(S)n(Nc2cccc(Cl)c2)c1-c1cccc(Cl)c1`: the half-maximal inhibitory concentration (IC50) in experiment [1] is 1.86 µM; in experiment [2], 3.91 µM; in experiment [3], 1.22 µM; in experiment [4] it was 2.48 µM; in experiment [6], > 11.4 µM; in experiment [7], 5 µM. This compound also returned a cytotoxic concentration (CC50) in experiment [5] of 30.9 µM. In addition, the minimal inhibitory concentration (MIC) in [8] is > 11.4 µM.

As for `Cc1cccc(NN2C(S)=NC(C)C2c2ccccc2)c1` (centres undefined), the IC50 in [1] was 26.1 µM; in [2], > 35.7 µM; in experiment [3], 6.5 µM; in experiment [4] it was 2.17 µM; in [6], > 67.7 µM; in [7], 1.56 µM. The Concentration in experiment [9] turned out to be 105 µM; in [10], 125 µM. The compound further displayed a 50% cytotoxic concentration (CC50) in experiment [5] of 88.2 µM. In addition, the minimal inhibitory concentration (MIC) in experiment [8] is > 67.7 µM.

Regarding `CC1N=C(S)N(Nc2cccc(Br)c2)C1c1ccccc1` (centres undefined), the IC50 in experiment [1] is 5.77 µM; in [2] it was > 44.2 µM; in experiment [3] it was 2.72 µM; in experiment [4], 4.52 µM; in experiment [7] it was 9.96 µM. This compound also displayed a cytotoxic concentration (CC50) in [5] of 44.2 µM.

With `CC1N=C(S)N(Nc2cccc(Cl)c2)C1c1cccc(C#N)c1` (centres undefined), the IC50 in [1] is > 99.4 µM; in experiment [2], > 99.4 µM; in experiment [3], > 99.4 µM; in experiment [4], 42 µM; in [7], ≥ 99.4 µM. The compound further displayed a cytotoxic concentration (CC50) in [5] of 99.4 µM.

On to `COc1cccc(NN2C(S)=NC(C)C2c2ccccc2)c1` (centres undefined), for which the IC50 in experiment [1] is > 38 µM; in experiment [2] it was > 38 µM; in experiment [3], > 38 µM; in experiment [4] it was 9.79 µM; in experiment [7], 4.78 µM. Moreover, half-maximal cytotoxicity in [5] (CC50) was put at 38 µM.

On to `CCC1N=C(S)N(Nc2cccc(C)c2)C1c1ccccc1` (centres undefined), for which the 50% inhibitory concentration (IC50) was ≥ 53.6 µM in experiment [1]; > 53.6 µM in [2]; > 53.6 µM in experiment [3]; 12.8 µM in experiment [4]; 17.6 µM in [7]. For the same compound, the CC50 in experiment [5] is 53.6 µM.

On to `CC1N=C(S)N(Nc2cccc(F)c2)C1c1ccccc1` (centres undefined), for which the IC50 in experiment [1] was ≥ 43.4 µM; in experiment [2], > 108 µM; in experiment [3], 33.8 µM; in experiment [4] it was 18.4 µM; in experiment [7], > 108 µM. This compound also yielded a CC50 in [5] of 108 µM.

As to `Cc1cccc(NN2C(S)=NC(C(C)C)C2c2ccccc2)c1` (centres undefined), the IC50 in [1], in experiment [2], in experiment [3], in experiment [4] and in experiment [7] was > 42.6 µM throughout. In [5], this compound showed a CC50 of 42.6 µM.

Regarding `Cc1nc(S)n(Nc2cccc3ccccc23)c1-c1ccccc1`, the 50% inhibitory concentration (IC50) in experiment [1] is 11.9 µM; in experiment [2], 5.1 µM; in experiment [3], 4.68 µM; in experiment [4], 6.58 µM; in [7] it was 5.55 µM. The compound also showed a CC50 in experiment [5] of 32 µM.

Turning to `Cc1cc(C)cc(NN2C(S)=NC(C)C2c2ccccc2)c1` (centres undefined), the concentration for half-maximal inhibition (IC50) in experiment [1] was > 194 µM; in experiment [2] it was > 194 µM; in experiment [3], > 194 µM; in [4], 0.87 µM; in experiment [7], 1.03 µM. For the same compound, the CC50 in [5] turned out to be 194 µM.

Regarding `Cc1nc(S)n(Nc2cccc(Cl)c2)c1-c1cccc(Br)c1`, the half-maximal inhibitory concentration (IC50) in experiment [1] stood at 3 µM; in [2], 10.5 µM; in [3], 1.75 µM; in experiment [4] it was 5.6 µM; in experiment [7], 8.54 µM. In experiment [5], this compound showed a half-maximal cytotoxic concentration (CC50) of 44 µM.

Take `Cc1nc(S)n(Nc2cccc(Cl)c2)c1-c1ccc(Cl)cc1`: the IC50 was > 40.8 µM in [1]; > 40.8 µM in experiment [2]; 7.71 µM in [3]; > 40.8 µM in [4]; > 40.8 µM in [7]. For the same compound, the cytotoxic concentration (CC50) in experiment [5] was determined as 40.8 µM.

Turning to `SC1=NC(c2ccccc2)C(c2ccccc2)N1Nc1cccc(Cl)c1` (centres undefined), the IC50 in [1], in [2], in [3], in [4] and in experiment [7] was > 36.3 µM throughout. Moreover, in [5], the midpoint of cytotoxicity, the CC50, lay at 36.3 µM.

Regarding `CC(=O)c1ccc(C)cc1NC(C(N)=O)c1c(Cl)cccc1Cl` (centres undefined) [LOVIRIDE], the IC50 in [1] was > 10 µM; in [2] it was > 10 µM; in experiment [3], > 10 µM; in experiment [4] it was 0.006 µM; in experiment [7] it was 0.014 µM. Also, the cytotoxic concentration (CC50) in [11] was > 10 µM.
